This passage reports EC50, Kd and IC50 results from paper PMC6436633 (ChemMedChem, 2018).

Where two headings read alike, the source gives them in different places.

The test system of one data set is HuH7 cells. Type of data set: cell-based, human.
The target of data set [1] is T1, PfPK5 (Plasmodium falciparum, UniProt P61075). In words: KINOMEscan active-site-directed competition binding assay, PfPK5. The settings on record: read-out: PfPK5 Kd(app), determined in duplicate, 0–30 μM.
Data set [2] addresses T1, PfPK5. To be noted: read-out: PfPK5 Kd; cited from earlier work.
For data set [3], the system named is P. falciparum Dd2 asexual blood stage parasites. In words: P. falciparum Dd2 asexual blood stage inhibition. In kind it is cell-based, Plasmodium falciparum. To be noted: read-out: blood stage parasite EC50, dose-response. In outline: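 Asexual blood-stage P. falciparum Dd2 cultured with test compound in O-positive human blood for 72 h at 37 °C under 93% N2, 4% CO2, 3% O2, with 0.2% DMSO final. Nuclei then stained with SYBR Green I and fluorescence read. Data normalised to DMSO, with artesunate as positive control.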

Data set [4] has as its target T1, PfPK5. The settings on record: read-out: PfPK5 IC50; cited from earlier work.

T1 sequence (P61075 whole entry): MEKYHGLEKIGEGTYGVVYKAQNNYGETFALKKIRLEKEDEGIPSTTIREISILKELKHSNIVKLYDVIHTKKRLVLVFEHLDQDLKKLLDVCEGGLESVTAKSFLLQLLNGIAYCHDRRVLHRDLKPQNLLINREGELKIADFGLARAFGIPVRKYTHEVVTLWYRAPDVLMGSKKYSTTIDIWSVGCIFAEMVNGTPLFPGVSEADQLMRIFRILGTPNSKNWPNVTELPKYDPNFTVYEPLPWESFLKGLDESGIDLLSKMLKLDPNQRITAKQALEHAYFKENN

As for `Nc1nc(Nc2ccc(S(N)(=O)=O)cc2)nn1C(=S)Nc1c(F)cccc1F` [Compound 1a], the results for the EC50 (in the data set on HuH7 cells; in data set [3]) were 67 µM and 0.14 µM, respectively. Further, the Kd on PfPK5 [1] was 0.37 µM; on PfPK5 [2], 0.32 µM.
Turning to `CC(C)[C@H](CO)Nc1nc(Nc2cccc(Cl)c2)c2ncn(C(C)C)c2n1` [Purvalanol A, purvalanol A], the IC50 at PfPK5 [4] is 8 µM.
For the compound `O=C1Nc2ccccc2/C1=C1/Nc2ccccc2/C1=N\O` [indirubin-3´-monoxime], the IC50 at PfPK5 [4] was 6 µM.
